ChEMBL document CHEMBL1154186, “Synthesis, kinase inhibitory potencies, and in vitro antiproliferative evaluation of new Pim kinase inhibitors” (J Med Chem, 2009)

Key:
[1] = target: Mitogen-activated protein kinase 8 (Homo sapiens) (UniProt P45983); test: Inhibition of JNK1 assessed as residual enzyme activity at 10 uM relative to untreated control
In short: (§1)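 Kinases of human origin, except CK1δ, which is rat. Run in 50 mM Tris/HCl pH 7.5, 0.1 mM EGTA, 0.1% 2-mercaptoethanol and 10 mM Mg acetate, with [γ-33P]ATP at 20 µM, 30 min at 21 °C. Acid-stopped and captured on P81 filters. Compound tested at 10 µM; residual % of uninhibited control, duplicate determinations.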

[2] = target: Mitogen-activated protein kinase 9 (Homo sapiens) (UniProt P45984); test: Inhibition of JNK2 assessed as residual enzyme activity at 10 uM relative to untreated control; in short: as §1
Mitogen-activated protein kinase 9 (Homo sapiens), sequence (P45984 whole entry, looked up): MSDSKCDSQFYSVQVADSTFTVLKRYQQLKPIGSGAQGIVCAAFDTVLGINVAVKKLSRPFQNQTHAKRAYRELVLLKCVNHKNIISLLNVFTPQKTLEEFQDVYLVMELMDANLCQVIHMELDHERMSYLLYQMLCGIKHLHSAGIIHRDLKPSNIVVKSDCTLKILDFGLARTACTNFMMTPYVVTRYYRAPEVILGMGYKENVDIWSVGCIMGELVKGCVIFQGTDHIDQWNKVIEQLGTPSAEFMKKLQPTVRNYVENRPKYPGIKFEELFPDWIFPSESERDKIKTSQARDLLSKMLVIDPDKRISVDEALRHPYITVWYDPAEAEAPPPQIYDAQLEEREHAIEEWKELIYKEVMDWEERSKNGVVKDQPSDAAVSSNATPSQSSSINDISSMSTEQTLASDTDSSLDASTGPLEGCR

[3] = target: Mitogen-activated protein kinase 14 (Homo sapiens) (UniProt Q16539); test: Inhibition of p38alpha assessed as residual enzyme activity at 10 uM relative to untreated control
Mitogen-activated protein kinase 14 (Homo sapiens), sequence (Q16539 whole entry): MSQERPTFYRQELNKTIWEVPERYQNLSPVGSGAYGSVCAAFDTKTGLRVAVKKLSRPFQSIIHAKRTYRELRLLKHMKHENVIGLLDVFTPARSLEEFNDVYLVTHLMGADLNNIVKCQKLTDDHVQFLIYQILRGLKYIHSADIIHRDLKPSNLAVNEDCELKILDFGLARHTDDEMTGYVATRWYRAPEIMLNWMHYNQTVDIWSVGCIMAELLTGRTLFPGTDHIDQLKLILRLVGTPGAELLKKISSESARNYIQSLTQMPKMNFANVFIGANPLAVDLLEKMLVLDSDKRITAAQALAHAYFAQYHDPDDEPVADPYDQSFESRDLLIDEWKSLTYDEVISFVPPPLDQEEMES
In short: (§2)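 p38γ and p38δ MAPK run at 5 µM [γ-33P]ATP, and p38α at 50 µM, each with 10 mM Mg acetate. Buffer 50 mM Tris/HCl pH 7.5, 0.1 mM EGTA, 0.1% 2-mercaptoethanol. 10 µM compound, 30 min at 21 °C. P81 filter capture. Residual activity relative to control, duplicates.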

[4] = target: T1, Mitogen-activated protein kinase 12 (Homo sapiens) (UniProt P53778); test: Inhibition of p38-gamma assessed as residual enzyme activity at 10 uM relative to untreated control; in short: as §2
T1 sequence (whole entry): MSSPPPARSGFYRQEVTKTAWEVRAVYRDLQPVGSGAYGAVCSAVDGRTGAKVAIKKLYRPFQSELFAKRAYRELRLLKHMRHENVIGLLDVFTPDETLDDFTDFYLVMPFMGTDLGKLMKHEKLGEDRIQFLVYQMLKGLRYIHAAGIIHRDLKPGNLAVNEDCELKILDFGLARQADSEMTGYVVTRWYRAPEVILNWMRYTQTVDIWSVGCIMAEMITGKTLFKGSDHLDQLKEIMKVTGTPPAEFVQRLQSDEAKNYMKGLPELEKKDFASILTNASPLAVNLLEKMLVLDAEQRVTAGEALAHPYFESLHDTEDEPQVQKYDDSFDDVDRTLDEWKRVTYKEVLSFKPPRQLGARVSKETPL

[5] = target: Serine/threonine-protein kinase PAK 5 (Homo sapiens) (UniProt Q9P286); test: Inhibition of PAK5 assessed as residual enzyme activity at 10 uM relative to untreated control; in short: as §1
Serine/threonine-protein kinase PAK 5 (Homo sapiens), sequence (Q9P286 whole entry, looked up): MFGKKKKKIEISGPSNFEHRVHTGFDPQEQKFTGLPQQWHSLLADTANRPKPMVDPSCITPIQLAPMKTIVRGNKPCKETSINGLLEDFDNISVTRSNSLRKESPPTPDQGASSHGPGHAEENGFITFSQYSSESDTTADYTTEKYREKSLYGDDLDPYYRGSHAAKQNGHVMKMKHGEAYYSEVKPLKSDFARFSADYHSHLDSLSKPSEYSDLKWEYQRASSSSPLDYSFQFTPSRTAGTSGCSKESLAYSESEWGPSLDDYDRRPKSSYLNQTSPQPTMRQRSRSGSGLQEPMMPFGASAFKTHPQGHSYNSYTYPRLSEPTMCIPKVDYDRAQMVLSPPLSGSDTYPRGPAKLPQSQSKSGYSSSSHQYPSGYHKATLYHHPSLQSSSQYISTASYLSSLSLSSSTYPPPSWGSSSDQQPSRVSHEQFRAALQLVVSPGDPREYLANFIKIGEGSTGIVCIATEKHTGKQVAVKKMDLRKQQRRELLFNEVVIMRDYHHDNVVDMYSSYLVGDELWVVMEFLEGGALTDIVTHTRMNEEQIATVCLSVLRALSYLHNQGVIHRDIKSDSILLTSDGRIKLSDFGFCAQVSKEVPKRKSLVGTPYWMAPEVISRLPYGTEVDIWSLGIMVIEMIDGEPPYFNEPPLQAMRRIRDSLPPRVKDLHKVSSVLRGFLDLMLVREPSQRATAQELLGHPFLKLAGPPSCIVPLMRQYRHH

[6] = target: RAC-alpha serine/threonine-protein kinase (Homo sapiens) (UniProt P31749); test: Inhibition of PKBalpha assessed as residual enzyme activity at 10 uM relative to untreated control
In short: (§3)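 Radiometric filter-binding assay at 21 °C for 30 min. Mix: 50 mM Tris/HCl pH 7.5, 0.1 mM EGTA, 0.1% 2-mercaptoethanol, 10 mM Mg acetate and [γ-33P]ATP (800 cpm/pmol) at 5 µM. Stopped with orthophosphoric acid and spotted on P81. Compound at 10 µM; activity given as % remaining versus no-inhibitor control, duplicates. Kinases human full-length unless noted.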

[7] = target: MAP kinase-interacting serine/threonine-protein kinase 1 (Homo sapiens) (UniProt Q9BUB5); test: Inhibition of MNK1 assessed as residual enzyme activity at 10 uM relative to untreated control
In short: (§4)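 Assayed with [γ-33P]ATP at 50 µM and 10 mM Mg acetate in 50 mM Tris/HCl pH 7.5, 0.1 mM EGTA, 0.1% 2-mercaptoethanol, 30 min, 21 °C. Phosphoric acid stop, P81 filter capture. ERK2 and Lck are mouse; AMPK is rat. 10 µM compound; % activity remaining relative to control without inhibitor, duplicates.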

[8] = target: Calcium/calmodulin-dependent protein kinase kinase 1 (Homo sapiens) (UniProt Q8N5S9); test: Inhibition of CAMKKalpha assessed as residual enzyme activity at 10 uM relative to untreated control
Calcium/calmodulin-dependent protein kinase kinase 1 (Homo sapiens), sequence (Q8N5S9 whole entry, looked up): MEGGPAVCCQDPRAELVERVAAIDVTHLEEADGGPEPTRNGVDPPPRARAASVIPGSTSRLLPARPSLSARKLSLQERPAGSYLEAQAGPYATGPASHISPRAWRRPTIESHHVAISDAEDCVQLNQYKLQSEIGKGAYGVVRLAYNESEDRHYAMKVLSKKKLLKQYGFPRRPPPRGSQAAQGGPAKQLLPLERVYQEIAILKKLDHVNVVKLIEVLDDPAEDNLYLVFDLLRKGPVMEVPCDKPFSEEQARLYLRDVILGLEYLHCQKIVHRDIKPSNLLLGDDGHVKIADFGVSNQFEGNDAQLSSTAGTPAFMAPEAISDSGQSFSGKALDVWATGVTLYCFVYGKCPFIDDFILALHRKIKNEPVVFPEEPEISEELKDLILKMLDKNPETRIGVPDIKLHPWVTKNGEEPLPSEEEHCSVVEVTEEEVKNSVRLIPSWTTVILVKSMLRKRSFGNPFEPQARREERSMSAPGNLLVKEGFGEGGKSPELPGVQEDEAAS

[9] = target: Myosin light chain kinase, smooth muscle (Homo sapiens) (UniProt Q15746); test: Inhibition of smMLCK assessed as residual enzyme activity at 10 uM relative to untreated control
[10] = target: Glycogen synthase kinase-3 beta (Homo sapiens) (UniProt P49841); test: Inhibition of GSK3-beta assessed as residual enzyme activity at 10 uM relative to untreated control; in short: as §3
Glycogen synthase kinase-3 beta (Homo sapiens), sequence (P49841 whole entry, looked up): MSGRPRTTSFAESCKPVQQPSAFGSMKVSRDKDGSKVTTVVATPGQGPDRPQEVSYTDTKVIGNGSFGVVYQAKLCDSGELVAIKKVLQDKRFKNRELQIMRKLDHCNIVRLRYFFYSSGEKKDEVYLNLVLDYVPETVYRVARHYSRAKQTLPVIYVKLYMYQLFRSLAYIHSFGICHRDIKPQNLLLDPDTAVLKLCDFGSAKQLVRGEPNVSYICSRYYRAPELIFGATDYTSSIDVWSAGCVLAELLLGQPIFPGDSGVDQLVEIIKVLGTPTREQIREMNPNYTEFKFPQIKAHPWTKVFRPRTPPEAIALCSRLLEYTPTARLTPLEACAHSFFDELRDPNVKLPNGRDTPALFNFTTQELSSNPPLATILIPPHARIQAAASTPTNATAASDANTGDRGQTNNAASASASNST

[11] = Inhibition of AMPK assessed as residual enzyme activity at 10 uM relative to untreated control; in short: as §4
[12] = target: T2, Serine/threonine-protein kinase Nek2 (Homo sapiens) (UniProt P51955); test: Inhibition of NEK2alpha assessed as residual enzyme activity at 10 uM relative to untreated control; in short: as §4
T2 sequence (whole entry): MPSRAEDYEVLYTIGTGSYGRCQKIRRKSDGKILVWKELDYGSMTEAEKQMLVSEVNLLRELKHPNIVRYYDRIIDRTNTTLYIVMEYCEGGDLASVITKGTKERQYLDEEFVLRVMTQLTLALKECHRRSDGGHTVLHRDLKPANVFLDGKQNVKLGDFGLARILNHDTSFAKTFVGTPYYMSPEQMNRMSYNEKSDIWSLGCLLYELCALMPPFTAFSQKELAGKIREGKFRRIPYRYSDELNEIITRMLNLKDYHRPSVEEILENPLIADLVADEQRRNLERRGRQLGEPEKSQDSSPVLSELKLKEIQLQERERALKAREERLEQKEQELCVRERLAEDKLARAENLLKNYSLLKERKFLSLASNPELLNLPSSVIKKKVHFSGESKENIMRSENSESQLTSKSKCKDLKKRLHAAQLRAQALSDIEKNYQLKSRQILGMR

[13] = target: Serine/threonine-protein kinase Nek7 (Homo sapiens) (UniProt Q8TDX7); test: Inhibition of NEK7 assessed as residual enzyme activity at 10 uM relative to untreated control; in short: as §1
Serine/threonine-protein kinase Nek7 (Homo sapiens), sequence (Q8TDX7 whole entry, looked up): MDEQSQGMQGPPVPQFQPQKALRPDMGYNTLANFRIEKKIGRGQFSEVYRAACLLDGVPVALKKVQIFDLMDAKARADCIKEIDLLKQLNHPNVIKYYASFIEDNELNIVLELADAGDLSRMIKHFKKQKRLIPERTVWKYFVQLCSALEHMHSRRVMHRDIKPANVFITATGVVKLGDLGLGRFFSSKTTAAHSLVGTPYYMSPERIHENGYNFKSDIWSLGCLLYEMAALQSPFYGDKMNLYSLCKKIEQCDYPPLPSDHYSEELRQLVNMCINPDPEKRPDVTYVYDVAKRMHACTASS

[14] = target: SRSF protein kinase 1 (Homo sapiens) (UniProt Q96SB4); test: Inhibition of SRPK1 assessed as residual enzyme activity at 10 uM relative to untreated control
SRSF protein kinase 1 (Homo sapiens), sequence (Q96SB4 whole entry): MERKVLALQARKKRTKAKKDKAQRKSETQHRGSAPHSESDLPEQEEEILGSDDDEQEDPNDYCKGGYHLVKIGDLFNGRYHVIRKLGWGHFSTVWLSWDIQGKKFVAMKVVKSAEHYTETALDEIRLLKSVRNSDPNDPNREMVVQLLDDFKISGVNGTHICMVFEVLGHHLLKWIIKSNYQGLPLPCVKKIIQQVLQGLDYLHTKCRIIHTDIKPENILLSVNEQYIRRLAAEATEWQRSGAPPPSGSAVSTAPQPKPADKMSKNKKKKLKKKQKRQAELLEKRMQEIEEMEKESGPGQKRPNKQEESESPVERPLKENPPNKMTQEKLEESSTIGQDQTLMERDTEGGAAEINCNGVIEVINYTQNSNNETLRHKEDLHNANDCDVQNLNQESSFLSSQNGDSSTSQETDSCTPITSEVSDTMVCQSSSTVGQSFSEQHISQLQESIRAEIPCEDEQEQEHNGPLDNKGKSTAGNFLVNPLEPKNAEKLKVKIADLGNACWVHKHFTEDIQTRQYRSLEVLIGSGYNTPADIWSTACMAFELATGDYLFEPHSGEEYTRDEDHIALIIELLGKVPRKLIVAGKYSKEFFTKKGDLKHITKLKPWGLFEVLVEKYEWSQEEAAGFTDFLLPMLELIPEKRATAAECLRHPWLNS

[15] = target: T3, Mitogen-activated protein kinase 13 (Homo sapiens) (UniProt O15264); test: Inhibition of p38delta assessed as residual enzyme activity at 10 uM relative to untreated control; in short: as §2
T3 sequence (whole entry): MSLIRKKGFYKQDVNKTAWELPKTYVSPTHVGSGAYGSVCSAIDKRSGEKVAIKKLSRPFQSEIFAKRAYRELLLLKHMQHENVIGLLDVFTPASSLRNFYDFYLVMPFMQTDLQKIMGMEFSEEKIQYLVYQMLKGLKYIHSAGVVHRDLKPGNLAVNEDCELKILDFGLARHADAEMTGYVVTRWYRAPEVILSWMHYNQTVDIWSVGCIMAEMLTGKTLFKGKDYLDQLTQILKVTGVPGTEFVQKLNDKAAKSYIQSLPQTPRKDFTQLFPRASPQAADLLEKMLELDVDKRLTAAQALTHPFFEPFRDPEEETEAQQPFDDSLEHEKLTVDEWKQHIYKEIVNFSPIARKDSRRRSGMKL

[16] = target: Homeodomain-interacting protein kinase 2 (Homo sapiens) (UniProt Q9H2X6); test: Inhibition of HIPK2 assessed as residual enzyme activity at 10 uM relative to untreated control; in short: as §3
Homeodomain-interacting protein kinase 2 (Homo sapiens), sequence (Q9H2X6 whole entry, looked up): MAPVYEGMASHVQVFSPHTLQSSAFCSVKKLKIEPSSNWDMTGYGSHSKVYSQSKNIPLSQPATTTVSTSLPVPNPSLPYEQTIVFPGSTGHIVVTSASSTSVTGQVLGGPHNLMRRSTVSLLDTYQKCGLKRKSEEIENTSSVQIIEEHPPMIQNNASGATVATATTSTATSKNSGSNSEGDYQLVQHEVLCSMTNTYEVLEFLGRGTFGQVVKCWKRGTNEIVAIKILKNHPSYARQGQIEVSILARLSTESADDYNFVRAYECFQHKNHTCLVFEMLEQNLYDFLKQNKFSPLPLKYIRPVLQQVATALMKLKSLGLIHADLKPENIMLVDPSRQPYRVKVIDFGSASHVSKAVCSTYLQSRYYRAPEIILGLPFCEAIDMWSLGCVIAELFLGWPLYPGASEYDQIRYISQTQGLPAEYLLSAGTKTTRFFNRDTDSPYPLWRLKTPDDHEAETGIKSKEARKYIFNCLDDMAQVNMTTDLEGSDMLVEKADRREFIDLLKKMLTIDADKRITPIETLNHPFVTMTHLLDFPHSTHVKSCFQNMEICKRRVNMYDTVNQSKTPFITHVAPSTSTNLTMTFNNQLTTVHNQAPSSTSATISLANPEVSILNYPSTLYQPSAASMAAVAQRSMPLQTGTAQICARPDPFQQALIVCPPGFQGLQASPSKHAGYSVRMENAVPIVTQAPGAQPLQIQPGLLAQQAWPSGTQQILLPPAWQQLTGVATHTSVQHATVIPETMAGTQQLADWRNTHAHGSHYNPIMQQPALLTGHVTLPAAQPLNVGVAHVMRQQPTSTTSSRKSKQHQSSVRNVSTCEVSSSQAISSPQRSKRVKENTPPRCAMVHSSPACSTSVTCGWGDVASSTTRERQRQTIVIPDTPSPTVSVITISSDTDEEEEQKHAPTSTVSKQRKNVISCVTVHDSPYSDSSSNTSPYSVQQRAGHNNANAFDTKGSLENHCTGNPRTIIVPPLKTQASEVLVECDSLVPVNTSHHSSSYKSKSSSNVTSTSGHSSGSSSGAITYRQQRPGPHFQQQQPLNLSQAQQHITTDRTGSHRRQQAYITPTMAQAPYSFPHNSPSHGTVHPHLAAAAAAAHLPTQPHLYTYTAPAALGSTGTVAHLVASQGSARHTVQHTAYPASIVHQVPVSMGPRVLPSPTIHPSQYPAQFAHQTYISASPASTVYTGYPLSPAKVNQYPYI

Mitogen-activated protein kinase 8 (Homo sapiens), sequence (P45983 whole entry): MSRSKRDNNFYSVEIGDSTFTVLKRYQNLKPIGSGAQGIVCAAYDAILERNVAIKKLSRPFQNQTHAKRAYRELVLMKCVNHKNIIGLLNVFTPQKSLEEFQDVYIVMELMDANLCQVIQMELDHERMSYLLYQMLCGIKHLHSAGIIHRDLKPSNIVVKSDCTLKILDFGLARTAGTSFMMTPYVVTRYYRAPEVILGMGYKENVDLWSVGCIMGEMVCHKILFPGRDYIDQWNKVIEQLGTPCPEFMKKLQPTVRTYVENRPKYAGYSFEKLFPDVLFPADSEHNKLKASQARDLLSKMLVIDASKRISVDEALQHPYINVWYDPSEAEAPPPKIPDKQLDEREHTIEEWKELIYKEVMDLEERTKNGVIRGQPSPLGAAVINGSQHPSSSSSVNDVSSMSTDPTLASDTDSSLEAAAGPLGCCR

Row | Structure (SMILES) | Activity [1] | Activity [2] | Activity [3] | Activity [4] | Activity [5] | Activity [6] | Activity [7] | Activity [8] | Activity [9] | Activity [10] | Activity [11] | Activity [12] | Activity [13] | Activity [14] | Activity [15] | Activity [16]
1 | O=Cc1c[nH]c2c1ccc1c3ccccc3[nH]c12 | 102% | 128% | 102% | 74% | 87% | 96% | 27% | 42% | 60% | 88% | 59% | 88% | 89% | 84% |  | 
2 | O=Cc1c[nH]c2ccc3c4ccccc4[nH]c3c12 | 113% | 111% | 108% | 109% | 96% | 112% | 106% | 90% | 91% | 96% | 85% | 100% | 95% | 93% | 83% | 95%
3 | c1ccc2c(c1)[nH]c1c2ccc2cc[nH]c21 | 102% | 118% | 108% | 111% | 82% | 120% | 69% | 76% | 86% | 111% | 80% | 104% | 96% | 90% | 78% | 59%
4 | c1ccc2c(c1)[nH]c1c3cc[nH]c3ccc21 | 116% | 130% | 115% | 111% | 99% | 110% | 101% | 92% | 82% | 102% | 79% | 96% | 92% | 94% | 89% | 72%
